Data on 55 compounds can be found in ChEMBL document CHEMBL3352088, “Novel derivatives of usnic acid effectively inhibiting reproduction of influenza A virus” (Bioorg Med Chem, 2014).

A short description of this assay: Antiviral activity against rimantidine, amantidine-resistant Influenza A virus (A/California/07/09(H1N1)) pdm09 infected in MDCK cells assessed as inhibition of viral replication after 1 hrs by hemagglutination assay. In kind it is functional, Influenza A virus (A/California/07/2009(H1N1)). The note with it: read-out: ED50 (the source's name). In short, it runs like this:
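MDCK cells were pre-incubated 1 h at 37°C with serial twofold compound dilutions in MEM containing 2 mM arginine, 2 mM glutamine and 2 microgram/mL trypsin, then infected and cultured 48 h at 36°C. Supernatant was mixed with 1% chicken erythrocytes for 1 h at room temperature to read hemagglutination titer. ED50 is the concentration that halves virus production versus untreated cells.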
`CC(=O)C1=C(O)C=C2Oc3c4c(c(C)c(O)c3[C@@]2(C)C1=O)O/C(=C\c1cccnc1)C4=O`: the EC50 was found to be 7 µM.
Then `COc1ccc(-c2cc(-c3c(O)c(C)c(OC)c4c3OC3=Cc5c(c(C)nn5-c5ccccc5)[C@@H](O)[C@@]34C)n[nH]2)cc1`, with 102 µM; and `COc1c(C)c(O)c(C(=O)/C=C/c2ccc(Cl)cc2)c2c1[C@]1(C)C(=Cc3c(c(C)nn3-c3ccccc3)[C@H]1O)O2`, with 55.1 µM.
Then `COc1ccc(/C=C/C(=O)c2c(O)c(C)c(OC)c3c2OC2=Cc4c(c(C)nn4-c4ccccc4)[C@@H](O)[C@@]23C)c(OC)c1OC`, with 32.8 µM.
For `CSCC[C@H](N/C(C)=C1\C(=O)C=C2Oc3c(C(C)=O)c(O)c(C)c(O)c3[C@@]2(C)C1=O)C(=O)O` the value was 4.2 µM; for `CC(=O)c1c(O)c(C)c(O)c2c1OC1=CC(=O)/C(=C(/C)NCCCC(=O)O)C(=O)[C@]12C`, 28 µM.
Take `COc1c(C)c(O)c(C(=O)/C=C/c2ccccc2)c2c1[C@@]1(C)C(=Cc3c(c(C)nn3-c3ccccc3)[C@@H]1O)O2`: the EC50 was found to be 60.6 µM.
Then `COc1ccc2[nH]c(SCC(=O)c3c(OC)c(C)c(O)c4c3OC3=CC(O)=C(C(C)=O)C(=O)[C@@]34C)nc2c1`, with 24.3 µM.
With `CC(=O)c1c(O)c(C)c(O)c2c1OC1=CC(=O)/C(=C(/C)NCCCC(=O)O)C(=O)[C@@]12C`, the EC50 is 35 µM.
As to `CC(=O)C1=C(O)C[C@H]2Oc3c(C(C)=O)c(O)c(C)c(O)c3[C@@]2(C)C1=O`, the EC50 worked out at 8.1 µM.
For the compound `CC(=O)c1c(O)c(C)c(O)c2c1OC1=Cc3c(c(C)nn3-c3ccccc3)C(=O)[C@@]12C`, the EC50 was 69.5 µM.
For `COc1c(C)c(O)c(C(=O)/C=C/c2ccccc2)c2c1[C@]1(C)C(=Cc3c(c(C)nn3-c3ccccc3)CC13CO3)O2` (single isomer, unassigned; (+)) the value was 5.5 µM; for `CC(=O)c1c(O)c(C)c(O)c2c1OC1=Cc3c(c(C)nn3-c3cccc(C(F)(F)F)c3)C(=O)[C@@]12C`, 68.4 µM.
As to `COc1c(C)c(O)c2c(c1C(=O)CSC1=NCCS1)OC1=CC(O)=C(C(C)=O)C(=O)[C@@]12C`, the EC50 turned out to be 14.7 µM.
Consider `COc1ccc(OC)c(/C=C/C(=O)c2c(O)c(C)c(OC)c3c2OC2=Cc4c(c(C)nn4-c4ccccc4)[C@@H](O)[C@@]23C)c1`, for which the EC50 amounted to 25.9 µM.
For `CC(=O)c1c(O)c(C)c(O)c2c1OC1=CC(=O)/C(=C(/C)NCCC(=O)O)C(=O)[C@@]12C` the value was 7.2 µM; for `CC(=O)C1=C(O)C=C2Oc3c4c(c(C)c(O)c3[C@]2(C)C1=O)OCC4=O`, 64.3 µM.
In the case of `CC(=O)c1c(O)c(C)c(O)c2c1OC1=Cc3c(c(C)nn3-c3ccccc3)C(=O)[C@]12C`, the EC50 turned out to be 56.3 µM.
For the compound `CC(=O)c1c(O)c(C)c(O)c2c1OC1=CC(=O)/C(=C(/C)N[C@H](CC(=O)O)CC(C)C)C(=O)[C@]12C`, the EC50 turned out to be 6.6 µM.
Then `COc1cc(/C=C/C(=O)c2c(O)c(C)c(OC)c3c2OC2=Cc4c(c(C)nn4-c4ccccc4)[C@@H](O)[C@@]23C)cc(OC)c1OC`, with 8.2 µM; and `CC(=O)[C@@]12O[C@@]13OC1=Cc4c(c(C)nn4-c4ccccc4)C(=O)[C@]1(C)[C@@]3(O)C(O)=C(C)C2=O`, with 13.4 µM.
As for `CC(=O)C1=C(O)C=C2Oc3c(C(C)=O)c(OC(F)(Cl)C(F)F)c(C)c(O)c3[C@@]2(C)C1=O` (stereo not given in full), the EC50 came out at 7.2 µM.
Then `CC(=O)C1=C(O)C=C2Oc3c4c(c(C)c(O)c3[C@@]2(C)C1=O)O/C(=C\c1ccc(Br)cc1)C4=O`, with 4.7 µM; and `CC(=O)C1=C(O)C=C2Oc3c(C(=O)CSCc4ccc(C)cc4)c(O)c(C)c(O)c3[C@@]2(C)C1=O`, with 2.1 µM.
Take `COc1c(C)c(O)c(C(=O)/C=C/c2ccccc2)c2c1[C@]1(C)C(=Cc3c(c(C)nn3-c3ccccc3)[C@H]1O)O2`: the EC50 was 32.7 µM.
`CC(=O)C1=C(O)C=C2O[C@]34O[C@@]3(C(C)=O)C(=O)C(C)=C(O)[C@]4(O)[C@@]2(C)C1=O`: the EC50 came out at 10.6 µM.
As for `CC(=O)C1=C(O)C=C2Oc3c(C(C)=O)c(O)c(C)c(O)c3[C@]2(C)C1=O` [(-)-USNIC ACID], the EC50 amounted to 13.1 µM.
`CC(=O)C1=C(O)C=C2Oc3c4c(c(C)c(O)c3[C@@]2(C)C1=O)OCC4=O`: the EC50 is 64.3 µM.
Take `COc1ccccc1/C=C1\Oc2c(C)c(O)c3c(c2C1=O)OC1=CC(O)=C(C(C)=O)C(=O)[C@@]13C`: the EC50 is 4.8 µM.
As for `CC(=O)C1=C(O)C=C2Oc3c(C(C)=O)c(OC(=O)c4ccccc4Br)c(C)c(OC(=O)c4ccccc4Br)c3[C@@]2(C)C1=O`, the EC50 came out at 7.8 µM.
For the compound `COc1cccc(/C=C/C(=O)c2c(O)c(C)c(OC)c3c2OC2=Cc4c(c(C)nn4-c4ccccc4)C(=O)[C@@]23C)c1OC`, the EC50 came out at 8.7 µM.
For `CC(=O)c1c(O)c(C)c(O)c2c1OC1=CC(=O)/C(=C(/C)NCCC(=O)O)C(=O)[C@]12C` the value was 14.5 µM; for `CC(=O)C1=C(O)C=C2Oc3c(C(=O)CSc4nc5ccccc5o4)c(O)c(C)c(O)c3[C@@]2(C)C1=O`, 2 µM.
On to `CC(=O)c1c(O)c(C)c(O)c2c1OC1=Cc3c(c(C)nn3-c3ccccc3)[C@@H](O)[C@@]12C`, for which the EC50 amounted to 2.4 µM.
For `COc1c(C)c(O)c(C(=O)/C=C/c2ccc(SC)cc2)c2c1[C@]1(C)C(=Cc3c(c(C)nn3-c3ccccc3)[C@H]1O)O2` the value was 53 µM; for `CC(=O)C1=C(O)C=C2Oc3c(C(=O)CSc4nc5ccccc5s4)c(O)c(C)c(O)c3[C@@]2(C)C1=O`, 29.5 µM.
For the compound `CC(=O)c1c(O)c(C)c(O)c2c1OC1=CC(=O)/C(=C(/C)NCC(=O)O)C(=O)[C@]12C`, the EC50 came to 10.7 µM.
`COc1c(C)c(O)c(C(C)=O)c2c1[C@]1(C)C(=Cc3c(c(C)nn3-c3ccccc3)CC13CO3)O2` (single isomer, unassigned; (+)): the EC50 is 262 µM.
Turning to `COc1cccc(/C=C/C(=O)c2c(O)c(C)c(OC)c3c2OC2=Cc4c(c(C)nn4-c4ccccc4)[C@H](O)[C@]23C)c1OC`, the EC50 stood at 76.4 µM.
`CC(=O)C1=C(O)C=C2O[C@@]34O[C@]3(C(C)=O)C(=O)C(C)=C(O)[C@@]4(O)[C@]2(C)C1=O`: the EC50 was determined as 28.7 µM.
In the case of `CC(=O)C1=C(O)C=C2Oc3c(C(=O)CSCc4ncccc4C(=O)O)c(O)c(C)c(O)c3[C@@]2(C)C1=O`, the EC50 came to 56.3 µM.
For `COc1c(C)c(O)c(C(=O)/C=C/c2ccc(Cl)cc2)c2c1[C@@]1(C)C(=Cc3c(c(C)nn3-c3ccccc3)[C@@H]1O)O2` the value was 79.4 µM; for `CC(=O)C1=C(O)C=C2Oc3c4c(c(C)c(O)c3[C@@]2(C)C1=O)O/C(=C\c1ccncc1)C4=O`, 7.7 µM; for `CC(=O)c1c(O)c(C)c(O)c2c1OC1=CC(=O)/C(=C(/C)N[C@@H](CC(C)C)C(=O)O)C(=O)[C@@]12C`, 6.6 µM.
For `COc1ccc(/C=C/C(=O)c2c(O)c(C)c(OC)c3c2OC2=Cc4c(c(C)nn4-c4ccccc4)[C@@H](O)[C@@]23C)cc1OC`, the EC50 was found to be 34.5 µM.
In the case of `CC(=O)C1=C(O)C=C2Oc3c(C(C)=O)c(O)c(C)c(O)c3[C@@]2(C)C1=O` [(+)-USNIC ACID], the EC50 amounted to 51.7 µM.
In the case of `CC(=O)C1=C(O)C=C2Oc3c(C(=O)CSCc4ccccc4)c(O)c(C)c(O)c3[C@@]2(C)C1=O`, the EC50 is 2.1 µM.
In the case of `COc1ccc(/C=C/C(=O)c2c(O)c(C)c(OC)c3c2OC2=Cc4c(c(C)nn4-c4ccccc4)[C@@H](O)[C@@]23C)c(OC)c1`, the EC50 worked out at 25.9 µM.
On to `COc1ccccc1/C=C/C(=O)c1c(O)c(C)c(OC)c2c1OC1=Cc3c(c(C)nn3-c3ccccc3)[C@@H](O)[C@@]12C`, for which the EC50 amounted to 82.7 µM.
As to `COc1cccc(/C=C/C(=O)c2c(O)c(C)c(OC)c3c2OC2=Cc4c(c(C)nn4-c4ccccc4)[C@@H](O)[C@@]23C)c1OC`, the EC50 was 50.7 µM.
Take `COc1c(C)c(O)c2c(c1C(=O)CSc1nc3ccccc3o1)OC1=CC(O)=C(C(C)=O)C(=O)[C@]12C`: the EC50 was 23.7 µM.
Regarding `CC(=O)c1c(O)c(C)c(O)c2c1OC1=Cc3c(c(C)nn3-c3ccccc3)[C@H](O)[C@]12C`, the EC50 stood at 12 µM.
In the case of `COc1c(C)c(O)c2c(c1C(=O)CSCCC(=O)O)OC1=CC(O)=C(C(C)=O)C(=O)[C@@]12C`, the EC50 was 161 µM.
With `CC(=O)c1c(O)c(C)c(O)c2c1OC1=CC(=O)/C(=C(/C)NCC(=O)O)C(=O)[C@@]12C`, the EC50 was determined as 11.2 µM.
With `COc1ccccc1/C=C/C(=O)c1c(O)c(C)c(OC)c2c1OC1=Cc3c(c(C)nn3-c3ccccc3)[C@H](O)[C@]12C`, the EC50 turned out to be 64.9 µM.
